A selection: hits, their analogues and other compounds. The true share with any hit is near 4.9%.
STAT1 inh = STAT1 signaling inhibition; NIH 3T3 STAT1-luciferase reporter, IFN-gamma, luminescence; 0.35% of 200,000 active; inhibition, % at 5.5 µM;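 active = inhibition above a set limit, the mean inhibition across all tested compounds plus 3 SD, cut at about 34% in these data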;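 note: 0% = IFN-gamma with DMSO and 100% = IFN-gamma with 300 µM nifuroxazide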
NF-kB expr up = NF-kB expression increase, human neuronal cells; fold change at 12.5 µM; 1.6% of 190,000 active; NF-kB reporter expression; stronger effect = higher value; in the data active = fold change above about 3.3
STAT3 inh = reduces IL-6 driven STAT3 reporter signal | U3A cells, IL-6 STAT3-luciferase reporter, luminescence; host cell line lacks STAT1 | inhibition, % at 5.5 µM | 0.89% of 190,000 active;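 active = inhibition above the mean inhibition across all screened compounds plus 3 SD, cut at about 44% in these data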;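 note: 0% = DMSO only wells and 100% = 100 µM nifuroxazide control wells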
STAT1 act = increases IFN-gamma driven STAT1 reporter signal; NIH 3T3 STAT1-luciferase reporter, luminescence; 100% = IFN-gamma alone, no compound; activation (% of control), % at 5.5 µM; 2.6% of 200,000 active;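 active = activation above the screen-wide mean activation plus 3 SD, cut at about 130% in these data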;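 note: raw ratio to IFN-gamma control signal so 100% means no change and 0% no light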
STAT3 activator = increases IL-6 driven STAT3 reporter signal; U3A cells, IL-6 STAT3-luciferase reporter, luminescence; 100% = signal with IL-6 EC80 alone; 0.91% of 190,000 active; activation (% of control), % at 5.6 µM; AID 871;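 active = activation above the screen-wide mean of compound activation plus 3 SD, cut at about 130% in these data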;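 note: 0% = background luminescence of wells with medium and substrate only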
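System – human U3A cells carrying STAT3-luciferase construct · Probe or stimulus – Interleukin-6, 33 ng/mL · Schedule – compound 1 h, then IL-6 6 h at 37 °C · Signal – luminescence from STAT3-driven luciferase reporter · Evaluation – percent of IL-6-only median luminescence · Benchmarks – IL-6-only high control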
APP 5'UTR act = APP 5'UTR luciferase reporter activation. SH-SY5Y APP 5'UTR luciferase reporter, luminescence; zero percent = DMSO vehicle wells. activation, % at 2 µM. 1% of 190,000 active;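 active = activation above a set limit, based on mean plus 3 SD of controls, cut at about 140% in these data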
* = called active by the depositor; · = not tested or not shown.

SMILES	STAT1 inh	NF-kB expr up	STAT3 inh	STAT1 act	STAT3 activator	APP 5'UTR act
COc1ccc(C(=O)/C=C(\C)Nc2ccc3c(c2)OCO3)cc1	-12.5	2.66	6.6	111.2	104.1	46.4
CN1CCC(NC(=S)Nc2cccc([N+](=O)[O-])c2)CC1	-6.0	1.08	5.0	103.6	101.8	-0.4
Cc1ccc(NC(=O)C(=O)NNC(=O)c2cccs2)cc1	-13.2	1.38	9.1	114.3	96.4	14.2
COc1ccc(/C(N)=N/OC(=O)c2cccc([N+](=O)[O-])c2C)cc1OC	-12.7	1.28	22.5	111.6	83.7	-0.4
CNC(=S)NC12CC3CC(CC(C3)C1)C2	-1.2	0.91	10.7	101.4	97.9	-10.8
COc1ccc(NC(=O)/C=C/c2cccc(F)c2)cn1	-53.2	3.79*	-0.6	147.3*	100.8	135.3*
CC(C)C1COC(c2cccc3ccccc23)=N1 (configuration not stated)	-47.1	3.69*	7.1	142.9*	91.7	102.9
O=C(O)c1ccccc1C(=O)NNc1cccc(Cl)n1	-19.0	1.27	4.3	115.8	100.2	155.2*
CC(C)c1ccc(NC(=S)NNC(=O)c2cccs2)cc1	-49.9	2.69	7.2	144.3*	99.8	80.8
O=C(Oc1ccc(-c2nccc(-c3ccccn3)n2)cc1)c1cccc(C(F)(F)F)c1	22.9	3.42*	16.1	79.0	89.5	33.3
Clc1ccc(-c2nnc(SCc3ccon3)o2)c(Cl)c1	-28.5	9.71*	35.2	140.6*	71.7	143.5*
Clc1ccc(C2=Nc3cc(Cl)ccc3OC2)cc1	-40.8	3.37*	3.8	135.4*	106.4	61.3
O=C(Nc1cccnc1)c1ccc(C(=O)Nc2cccnc2)cc1	-0.9	0.87	5.7	99.8	96.6	1.5
Cc1cc(/C=C2/SC(=S)N(c3cccc(Cl)c3)C2=O)c(C)n1-c1cccnc1	18.7	·	67.0*	85.6	44.0	-5.8
O=C(Nc1cc(C(F)(F)F)ccc1N1CCOCC1)c1cccs1	8.2	1.29	-7.1	93.4	105.8	-0.2
CCN(CC)C(=O)COc1ccc(/C(C)=N/NC(=O)c2ccccc2O)cc1	5.5	1.61	4.0	94.2	98.7	-0.7
COc1ccc(Nc2cccc(Cl)c2)c(C(=O)O)c1	-6.7	3.57*	3.8	106.0	95.1	-7.2
Cc1ccc(C(=O)CC(=O)COc2ccc(Cl)cc2C)cc1	-5.8	0.85	-3.0	105.2	101.6	-1.1
CCOC(=O)c1sc(NC(=O)CSc2ccccn2)c(C#N)c1C	-3.1	3.75*	6.5	103.6	96.4	2.5
COC(=O)c1ccc(NC(=O)C(=O)N2CCN(C(=S)NCCc3ccccc3)CC2)cc1	-2.9	0.94	-2.0	102.6	102.0	13.7
COc1ccc(CNC(=O)c2cc(-c3cccs3)on2)cc1	-7.0	1.29	0.0	106.3	104.3	1.6
Cc1cc(Cl)ccc1OCc1cn2cccnc2n1	-35.8	2.98	17.3	133.0*	91.3	93.6
CC(C)(C)C(=O)COc1ccccc1[N+](=O)[O-]	6.3	0.75	5.8	94.3	103.2	-3.3
CC(C)(C)c1csc(NC(=O)c2cccs2)n1	-32.8	2.51	1.7	130.2*	100.9	122.4
CC(C)Oc1cccc(C(=O)NC2=NCCS2)c1	-37.4	2.06	8.2	132.3*	102.2	86.5
SMILES	STAT1 inh	NF-kB expr up	STAT3 inh	STAT1 act	STAT3 activator	APP 5'UTR act
CCCCNC(=O)Cc1cc(=O)[nH]c(=O)[nH]1	-1.7	1.21	·	100.4	·	-9.3
Cc1ccc(C(=O)CSc2nnc3ccccn23)c(C)c1	-24.4	4.08*	12.8	119.4	93.2	167.4*
CCC1(C)N=C(c2ccc3c(c2)OCO3)CC(c2ccccc2O)N1 (configuration not stated)	7.3	2.24	-43.6	93.3	143.6*	70.8
O=C(O)c1ccc(-c2nc(-c3ccc(Cl)cc3Cl)cs2)cc1	-41.6	2.06	-20.1	137.1*	131.7	122.3
COc1cc(/C=C2\N=C(c3c(-c4ccccc4)noc3C)OC2=O)ccc1OC(C)=O	0.8	1.19	5.5	99.2	100.2	6.5
Cc1nn(C)c(C)c1CNC(=O)Nc1cccc(Cl)c1	-27.6	4.56*	-5.5	123.8	106.7	32.0
C/C(=N\NC(=O)c1c[nH]c2ccccc12)c1ccc2c(c1)OCO2	-39.0	0.84	6.4	134.6*	100.3	10.1
Cc1ccc(C(=O)Nc2ncc(Cc3ccccc3)s2)o1	-22.6	1.31	35.3	120.7	72.5	205.3*
Cc1ccc2nc(NC(=O)/C=C/c3ccc4c(c3)OCO4)sc2c1	-2.2	1.1	4.6	104.3	94.4	20.6
Cc1csc(SCC(=O)NC(=O)C2CCCCC2)n1	-7.1	1.28	-6.3	106.0	107.2	139.0*
Cc1ccc(NC(=O)C(OC(=O)c2ccccc2Cl)c2ccccc2)cc1Cl (configuration not stated)	4.2	1.06	-6.9	96.3	105.9	-14.6
Fc1ccc(NC(=S)N/N=C/c2ccc(F)c(F)c2)c(F)c1	-4.8	1.3	6.5	104.4	93.4	55.5
C/C(=N\NC(=O)C1CC1)c1ccccc1O	-10.2	1.17	-1.1	106.2	104.9	4.0
CCc1ccc(CNc2ccc3c(c2)ncn3C)cc1	-52.9	2.37	-5.0	148.1*	110.8	102.4
NC(=O)NC(=O)C[n+]1cccc(/C=N/O)c1	7.4	1.12	9.9	92.7	96.1	-1.7
N#Cc1ccc(NC(=O)CCc2nc3ccccc3s2)cc1	-4.6	1.14	-4.4	104.0	103.8	10.7
Nc1cc(=O)[nH]c(SC/C=C/c2ccccc2)n1	-1.5	1.09	16.3	102.5	93.1	18.1
COc1ccc(C(C(=O)NC2CCCC2)N(Cc2ccc(C)cc2)C(=O)c2ccn[nH]2)cc1OC (configuration not stated)	3.0	1.02	16.3	97.4	92.5	6.0
O=C1c2ccccc2NC(c2ccccc2)N1/N=C/c1ccccc1 (configuration not stated)	-13.9	3.8*	18.1	112.4	89.2	127.8
C[C@H](NC(N)=O)C(=O)OCC(=O)NCc1cccs1	3.5	1.2	5.7	95.2	104.5	-5.1
Cc1csc(NC(=O)/C=C/c2ccc3c(c2)OCO3)n1	43.6*	1.3	88.0*	59.0	27.5	109.9
O=C(COc1ccc([N+](=O)[O-])cc1)Nc1ccccc1N1CCCC1	3.9	1.07	13.9	95.0	91.5	-3.2
O=C(Nc1cnc2ccccc2c1)N1CCCCC1	-35.7	2.2	1.8	135.0*	104.1	86.0
CCOC(=O)C1(Cc2cccc(F)c2)CCN(C(=O)c2cnccn2)CC1	-1.4	1	4.8	101.2	100.9	6.2
COc1cc(NC(=O)CSc2nc3ccccc3cc2C)c(C(=O)O)cc1OC	0.8	8.72*	-0.8	99.3	98.5	5.2
